Test results as given in ChEMBL document CHEMBL2062401, “New pyrimido[5,4-e]pyrrolo[1,2-c]pyrimidines: synthesis, 2D-QSAR, anti-inflammatory, analgesic and ulcerogenicity studies” (Eur J Med Chem, 2012).

Columns and labels:
Rattus norvegicus [1] = test: Antiinflammatory activity in Wistar albino rat assessed as inhibition of carrageenan-induced paw edema at 0.029 mmol/kg, po dosed 1 hr before carrageenan challenge measured 2 hrs post carrageenan-induced inflammation
Rattus norvegicus [2] = test: Antiinflammatory activity in Wistar albino rat assessed as inhibition of carrageenan-induced paw edema at 0.029 mmol/kg, po dosed 1 hr before carrageenan challenge measured 4 hrs post carrageenan-induced inflammation
Mus musculus [3] = test: Analgesic activity in Swiss albino mouse assessed as inhibition of acetic acid-induced writhing at 0.029 mmol/kg. po dosed 1 hr before acetic acid challenge and measured during 30 mins post acetic acid challenge; format: functional
Outline: (§1)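 Swiss albino mice of either sex, 18–22 g, six per group. Oral suspension at 0.029 mmol/kg given 1 h before 0.3 ml of 1% acetic acid i.p. Contractions counted for 30 min, starting 5 min after injection. % protection = (n − n')/n × 100 against control writhing. Potency% = % inhibition of test / % inhibition of indomethacin × 100. Mean ± SEM, ANOVA with post hoc test.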

Mus musculus [4] = test: Analgesic activity in Swiss albino mouse assessed as inhibition of acetic acid-induced writhing at 0.029 mmol/kg. po dosed 1 hr before acetic acid challenge and measured during 30 mins post acetic acid challenge relative to indomethacin; format: functional; settings: read-out: INH
Outline: as §1

Rattus norvegicus [5] = test: Antiinflammatory activity in Wistar albino rat assessed as inhibition of carrageenan-induced paw edema at 0.029 mmol/kg, po dosed 1 hr before carrageenan challenge measured 1 hr post carrageenan-induced inflammation; format: functional
Outline: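 Wistar albino rats of both sexes, 120–150 g, six per group, food withdrawn the day before. Given orally 0.029 mmol/kg in saline with a few drops of Tween 80, by stomach tube, 1 h before subplantar s.c. carrageenan (0.1 ml of 1%) into the right hind paw. Paw thickness measured at 1, 2, 3 and 4 h against baseline. % inhibition = 100 × (1 − Vt/Vc).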

Rattus norvegicus [6] = test: Gastrointestinal toxicity in Wistar albino rat assessed as incidence of stomach ulceration at 0.029 mmol/kg, po; format: organism-based; settings: in vivo
Outline: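 Rats given single oral dose suspended in saline with few drops Tween 80 (groups of 6); killed under deep ether anaesthesia 5 h after treatment; stomach opened along greater curvature and examined for lesions or bleeding; ulceration expressed as number of rats affected per group.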

[7] = Lipophilicity, log P of the compound; format: physicochemical; settings: octanol/water
Rattus norvegicus [8] = test: Antiinflammatory activity in Wistar albino rat assessed as inhibition of carrageenan-induced paw edema at 0.029 mmol/kg, po dosed 1 hr before carrageenan challenge measured 3 hrs post carrageenan-induced inflammation

## O=C1CC(O)=NN1C(=O)c1nc2c(c(=O)[nH]1)C1CCCN1C(=O)N2c1ccccc1 (stereo not drawn)
Rattus norvegicus [1]
  inhibition in vivo at 29 µmol/kg: 44%
Rattus norvegicus [2]
  inhibition in vivo at 29 µmol/kg: 65%
Mus musculus [3]
  inhibition in vivo at 29 µmol/kg: 61.9%
Mus musculus [4]
  writhing inhibition relative to indomethacin (potency %) at 29 µmol/kg: 93.6%
Rattus norvegicus [5]
  inhibition in vivo at 29 µmol/kg: 68%
Rattus norvegicus [6]
  Activity: Non-toxic
[7]
  logP: 0.693
Rattus norvegicus [8]
  inhibition in vivo at 29 µmol/kg: 49%

## O=C(N/N=C/c1ccc(Cl)cc1)c1nc2c(c(=O)[nH]1)C1CCCN1C(=O)N2c1ccccc1 (stereo not drawn)
Rattus norvegicus [1]
  inhibition in vivo at 29 µmol/kg: 32%
Rattus norvegicus [2]
  inhibition in vivo at 29 µmol/kg: 38%
Mus musculus [3]
  inhibition in vivo at 29 µmol/kg: 34.8%
Mus musculus [4]
  writhing inhibition relative to indomethacin (potency %) at 29 µmol/kg: 52.7%
Rattus norvegicus [5]
  inhibition in vivo at 29 µmol/kg: 54%
Rattus norvegicus [6]
  Activity: Non-toxic
[7]
  logP: 3.36
Rattus norvegicus [8]
  inhibition in vivo at 29 µmol/kg: 44%

## O=C(N/N=C/c1ccccc1)c1nc2c(c(=O)[nH]1)C1CCCN1C(=O)N2c1ccccc1 (stereo not drawn)
Rattus norvegicus [1]
  inhibition in vivo at 29 µmol/kg: 41%
Rattus norvegicus [2]
  inhibition in vivo at 29 µmol/kg: 50%
Mus musculus [3]
  inhibition in vivo at 29 µmol/kg: 57.6%
Mus musculus [4]
  writhing inhibition relative to indomethacin (potency %) at 29 µmol/kg: 87.2%
Rattus norvegicus [5]
  inhibition in vivo at 29 µmol/kg: 68%
Rattus norvegicus [6]
  Activity: Toxic
[7]
  logP: 3.35
Rattus norvegicus [8]
  inhibition in vivo at 29 µmol/kg: 53%

## C/C(=N\NC(=O)c1nc2c(c(=O)[nH]1)C1CCCN1C(=O)N2c1ccccc1)c1ccccc1 (stereo not drawn)
Rattus norvegicus [1]
  inhibition in vivo at 29 µmol/kg: 44%
Rattus norvegicus [2]
  inhibition in vivo at 29 µmol/kg: 61%
Mus musculus [3]
  inhibition in vivo at 29 µmol/kg: 67.5%
Mus musculus [4]
  writhing inhibition relative to indomethacin (potency %) at 29 µmol/kg: 102%
Rattus norvegicus [5]
  inhibition in vivo at 29 µmol/kg: 61%
Rattus norvegicus [6]
  Activity: Toxic
[7]
  logP: 3.28
Rattus norvegicus [8]
  inhibition in vivo at 29 µmol/kg: 53%

## COc1ccc(/C=N/NC(=O)c2nc3c(c(=O)[nH]2)C2CCCN2C(=O)N3c2ccccc2)cc1 (stereo not drawn)
Rattus norvegicus [1]
  inhibition in vivo at 29 µmol/kg: 21%
Rattus norvegicus [2]
  inhibition in vivo at 29 µmol/kg: 47%
Mus musculus [3]
  inhibition in vivo at 29 µmol/kg: 71.8%
Mus musculus [4]
  writhing inhibition relative to indomethacin (potency %) at 29 µmol/kg: 109%
Rattus norvegicus [5]
  inhibition in vivo at 29 µmol/kg: 51%
Rattus norvegicus [6]
  Activity: Non-toxic
[7]
  logP: 2.76
Rattus norvegicus [8]
  inhibition in vivo at 29 µmol/kg: 44%

## Cc1cc(=O)n(C(=O)c2nc3c(c(=O)[nH]2)C2CCCN2C(=O)N3c2ccccc2)[nH]1 (stereo not drawn)
Rattus norvegicus [1]
  inhibition in vivo at 29 µmol/kg: 34%
Rattus norvegicus [2]
  inhibition in vivo at 29 µmol/kg: 62%
Mus musculus [3]
  inhibition in vivo at 29 µmol/kg: 61%
Mus musculus [4]
  writhing inhibition relative to indomethacin (potency %) at 29 µmol/kg: 92.2%
Rattus norvegicus [5]
  inhibition in vivo at 29 µmol/kg: 57%
Rattus norvegicus [6]
  Activity: Non-toxic
[7]
  logP: 0.772
Rattus norvegicus [8]
  inhibition in vivo at 29 µmol/kg: 57%

## COc1ccc(/C=N/NC(=O)c2nc3c(c(=O)[nH]2)C2CCCN2C(=O)N3c2ccccc2)cc1O (stereo not drawn)
Rattus norvegicus [1]
  inhibition in vivo at 29 µmol/kg: 15%
Rattus norvegicus [2]
  inhibition in vivo at 29 µmol/kg: 46%
Mus musculus [3]
  inhibition in vivo at 29 µmol/kg: 43.8%
Mus musculus [4]
  writhing inhibition relative to indomethacin (potency %) at 29 µmol/kg: 66.2%
Rattus norvegicus [5]
  inhibition in vivo at 29 µmol/kg: 18%
Rattus norvegicus [6]
  Activity: Non-toxic
[7]
  logP: 2.42
Rattus norvegicus [8]
  inhibition in vivo at 29 µmol/kg: 46%

## Cc1cc(C)n(C(=O)c2nc3c(c(=O)[nH]2)C2CCCN2C(=O)N3c2ccccc2)n1 (stereo not drawn)
Rattus norvegicus [1]
  inhibition in vivo at 29 µmol/kg: 57%
Rattus norvegicus [2]
  inhibition in vivo at 29 µmol/kg: 67%
Mus musculus [3]
  inhibition in vivo at 29 µmol/kg: 62.1%
Mus musculus [4]
  writhing inhibition relative to indomethacin (potency %) at 29 µmol/kg: 94%
Rattus norvegicus [5]
  inhibition in vivo at 29 µmol/kg: 58%
Rattus norvegicus [6]
  Activity: Non-toxic
[7]
  logP: 1.46
Rattus norvegicus [8]
  inhibition in vivo at 29 µmol/kg: 65%

## C/C(=N\NC(=O)c1nc2c(c(=O)[nH]1)C1CCCN1C(=O)N2c1ccccc1)c1ccc(Cl)cc1 (stereo not drawn)
Rattus norvegicus [1]
  inhibition in vivo at 29 µmol/kg: 50%
Rattus norvegicus [2]
  inhibition in vivo at 29 µmol/kg: 57%
Mus musculus [3]
  inhibition in vivo at 29 µmol/kg: 62.1%
Mus musculus [4]
  writhing inhibition relative to indomethacin (potency %) at 29 µmol/kg: 94%
Rattus norvegicus [5]
  inhibition in vivo at 29 µmol/kg: 43%
Rattus norvegicus [6]
  Activity: Toxic
[7]
  logP: 3.29
Rattus norvegicus [8]
  inhibition in vivo at 29 µmol/kg: 51%

## O=C(O)c1nc2c(c(=O)[nH]1)C1CCCN1C(=O)N2c1ccccc1 (stereo not drawn)
Rattus norvegicus [1]
  inhibition in vivo at 29 µmol/kg: 56%
Rattus norvegicus [2]
  inhibition in vivo at 29 µmol/kg: 72%
Mus musculus [3]
  inhibition in vivo at 29 µmol/kg: 64.7%
Mus musculus [4]
  writhing inhibition relative to indomethacin (potency %) at 29 µmol/kg: 97.8%
Rattus norvegicus [5]
  inhibition in vivo at 29 µmol/kg: 68%
Rattus norvegicus [6]
  Activity: Toxic
[7]
  logP: 0.661
Rattus norvegicus [8]
  inhibition in vivo at 29 µmol/kg: 66%

## Nc1cc(=O)[nH]n1C(=O)c1nc2c(c(=O)[nH]1)C1CCCN1C(=O)N2c1ccccc1 (stereo not drawn)
Rattus norvegicus [1]
  inhibition in vivo at 29 µmol/kg: 20%
Rattus norvegicus [2]
  inhibition in vivo at 29 µmol/kg: 50%
Mus musculus [3]
  inhibition in vivo at 29 µmol/kg: 70.3%
Mus musculus [4]
  writhing inhibition relative to indomethacin (potency %) at 29 µmol/kg: 106%
Rattus norvegicus [5]
  inhibition in vivo at 29 µmol/kg: 50%
Rattus norvegicus [6]
  Activity: Non-toxic
[7]
  logP: 0.517
Rattus norvegicus [8]
  inhibition in vivo at 29 µmol/kg: 45%

## O=C(N/N=C/c1ccccc1O)c1nc2c(c(=O)[nH]1)C1CCCN1C(=O)N2c1ccccc1 (stereo not drawn)
Rattus norvegicus [1]
  inhibition in vivo at 29 µmol/kg: 34%
Rattus norvegicus [2]
  inhibition in vivo at 29 µmol/kg: 47%
Mus musculus [3]
  inhibition in vivo at 29 µmol/kg: 68.9%
Mus musculus [4]
  writhing inhibition relative to indomethacin (potency %) at 29 µmol/kg: 104%
Rattus norvegicus [5]
  inhibition in vivo at 29 µmol/kg: 53%
Rattus norvegicus [6]
  Activity: Toxic
[7]
  logP: 2.46
Rattus norvegicus [8]
  inhibition in vivo at 29 µmol/kg: 46%

## O=C(NN=C(c1ccccc1)c1ccccc1)c1nc2c(c(=O)[nH]1)C1CCCN1C(=O)N2c1ccccc1 (stereo not drawn)
Rattus norvegicus [1]
  inhibition in vivo at 29 µmol/kg: 51%
Rattus norvegicus [2]
  inhibition in vivo at 29 µmol/kg: 53%
Mus musculus [3]
  inhibition in vivo at 29 µmol/kg: 81.9%
Mus musculus [4]
  writhing inhibition relative to indomethacin (potency %) at 29 µmol/kg: 124%
Rattus norvegicus [5]
  inhibition in vivo at 29 µmol/kg: 44%
Rattus norvegicus [6]
  Activity: Non-toxic
[7]
  logP: 5.52
Rattus norvegicus [8]
  inhibition in vivo at 29 µmol/kg: 51%

## CC(C)=NNC(=O)c1nc2c(c(=O)[nH]1)C1CCCN1C(=O)N2c1ccccc1 (stereo not drawn)
Rattus norvegicus [1]
  inhibition in vivo at 29 µmol/kg: 23%
Rattus norvegicus [2]
  inhibition in vivo at 29 µmol/kg: 36%
Mus musculus [3]
  inhibition in vivo at 29 µmol/kg: 58.8%
Mus musculus [4]
  writhing inhibition relative to indomethacin (potency %) at 29 µmol/kg: 89%
Rattus norvegicus [5]
  inhibition in vivo at 29 µmol/kg: 26%
Rattus norvegicus [6]
  Activity: Non-toxic
Rattus norvegicus [8]
  inhibition in vivo at 29 µmol/kg: 35%

## CCOC(=O)C/C(C)=N/NC(=O)c1nc2c(c(=O)[nH]1)C1CCCN1C(=O)N2c1ccccc1 (stereo not drawn)
Rattus norvegicus [1]
  inhibition in vivo at 29 µmol/kg: 41%
Rattus norvegicus [2]
  inhibition in vivo at 29 µmol/kg: 52%
Mus musculus [3]
  inhibition in vivo at 29 µmol/kg: 1.17%
Mus musculus [4]
  writhing inhibition relative to indomethacin (potency %) at 29 µmol/kg: 1.77%
Rattus norvegicus [5]
  inhibition in vivo at 29 µmol/kg: 45%
Rattus norvegicus [6]
  Activity: Non-toxic
[7]
  logP: 1.28
Rattus norvegicus [8]
  inhibition in vivo at 29 µmol/kg: 47%

## CCOC(=O)c1nc2c(c(=O)[nH]1)C1CCCN1C(=O)N2c1ccccc1 (stereo not drawn)
Rattus norvegicus [1]
  inhibition in vivo at 29 µmol/kg: 67%
Rattus norvegicus [2]
  inhibition in vivo at 29 µmol/kg: 66%
Mus musculus [3]
  inhibition in vivo at 29 µmol/kg: 29.4%
Mus musculus [4]
  writhing inhibition relative to indomethacin (potency %) at 29 µmol/kg: 44.5%
Rattus norvegicus [5]
  inhibition in vivo at 29 µmol/kg: 71%
Rattus norvegicus [6]
  Activity: Non-toxic
[7]
  logP: 2.02
Rattus norvegicus [8]
  inhibition in vivo at 29 µmol/kg: 68%

## NNC(=O)c1nc2c(c(=O)[nH]1)C1CCCN1C(=O)N2c1ccccc1 (stereo not drawn)
Rattus norvegicus [1]
  inhibition in vivo at 29 µmol/kg: 45%
Rattus norvegicus [2]
  inhibition in vivo at 29 µmol/kg: 56%
Mus musculus [3]
  inhibition in vivo at 29 µmol/kg: 32.2%
Mus musculus [4]
  writhing inhibition relative to indomethacin (potency %) at 29 µmol/kg: 48.7%
Rattus norvegicus [5]
  inhibition in vivo at 29 µmol/kg: 56%
Rattus norvegicus [6]
  Activity: Toxic
[7]
  logP: -0.487
Rattus norvegicus [8]
  inhibition in vivo at 29 µmol/kg: 50%

## CCO/C=N/NC(=O)c1nc2c(c(=O)[nH]1)C1CCCN1C(=O)N2c1ccccc1 (stereo not drawn)
Rattus norvegicus [1]
  inhibition in vivo at 29 µmol/kg: 55%
Rattus norvegicus [2]
  inhibition in vivo at 29 µmol/kg: 55%
Mus musculus [3]
  inhibition in vivo at 29 µmol/kg: 24.9%
Mus musculus [4]
  writhing inhibition relative to indomethacin (potency %) at 29 µmol/kg: 37.7%
Rattus norvegicus [5]
  inhibition in vivo at 29 µmol/kg: 47%
Rattus norvegicus [6]
  Activity: Non-toxic
[7]
  logP: 1.44
Rattus norvegicus [8]
  inhibition in vivo at 29 µmol/kg: 64%
